# Assay results published in paper PMC9262120 (Chembiochem : a European journal of chemical biology, 2022).
# Experiments:
# [1] = tested on: TMV; assay: TMV–TBPT25-FITC ELISA; assay type: binding, Tobacco mosaic virus; conditions: varying TMV coated on plates; Figure S5
# [2] = tested on: BSA; assay: Off-target binding to blocking agent BSA; parameters: species or system bovine
# [3] = tested on: TMGMV; assay: Cross-reactivity ELISA, TMGMV; assay type: binding, tobacco mild green mosaic virus; conditions: conclusion
# Procedure, shortened: (§1)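 Wells coated with 10 µg virus or VLP in 0.1 M bicarbonate, pH 8.6, overnight at 4 °C, then blocked with 5% BSA for 1 h at RT. 10^9 pfu phage in 5% BSA were added for 1 h, followed by 0.5% TBST washes. Detection used HRP anti-M13 (1:500, 1 h) and TMB for 10 min in the dark, read at 370 nm. Controls were empty M13KE phage and BSA-coated wells.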
# [4] = tested on: TMV; assay: ELISA with biotinylated peptide on streptavidin plates; assay type: binding, Tobacco mosaic virus; conditions: CPMV-specific vs TMV-specific biotinylated peptide, Figure S3
# Procedure, shortened: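 0.1 µg biotinylated peptide was bound to streptavidin-coated plates for 1 h at RT; control wells received 5% BSA without peptide. Plates were blocked with 5% BSA, then 10 µg TMV was added for 1 h. Detection used rabbit anti-TMV polyclonal (1:1000, 1 h), then HRP goat anti-rabbit (1:10,000, 1 h), then TMB for 5–10 min. Reactions were stopped with 2 M H₂SO₄ and read at 450 nm.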
# [5] = tested on: CPMV; assay: Cross-reactivity ELISA, CPMV; assay type: binding, cowpea mosaic virus; conditions: conclusion
# Procedure, shortened: as §1
# [6] = biological target: T1, tobacco mild green mosaic virus particles (tobacco mild green mosaic virus, UniProt P03579 1-159); assay: ELISA
# T1 sequence: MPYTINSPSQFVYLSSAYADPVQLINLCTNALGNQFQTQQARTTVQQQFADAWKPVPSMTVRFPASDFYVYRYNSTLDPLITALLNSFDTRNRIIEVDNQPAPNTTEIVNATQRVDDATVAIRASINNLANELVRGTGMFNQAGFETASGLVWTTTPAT
molecule,measurement,setting,value
H2N-GHRCRGGVCYKKKGGGSK/FITC/-CO2H [TBPT25-FITC],concentration dependence of binding,[1],"the more TMV coated onto the plates, the higher signal"
H-GHRCRGGVCYKK-OH (cysteine pairing not given here) [TBPT25],off-target binding to BSA,[2],Some off-target binding
same,off-target binding to TMGMV,[3],Some off-target binding
same,"TMV binding, random peptide comparison",[4],TMV binding to the TMV-specific TBPT25 was confirmed
same,off-target binding to CPMV,[5],Some off-target binding
GHRCRGGVCYKK (designed binder) [monoclonal phage T25 (M13 phage displaying [residues removed])],fold less binding than to TMV,[6],1.2 fold
